Measurements from different studies.
Each line is one published result; the experiments were not run side by side.
Target: Mitogen-activated protein kinase 3 (MAPK3, Homo sapiens, UniProt P27361)

FC(F)(F)Oc1cccc(-c2cnc3ccc(-c4ccncc4)nn23)c1  remaining binding (cell-free assay, competition with immobilised ligand; 5 µM): 88%
CN(C)c1nccc(-c2cnn3ncccc23)n1  remaining binding (binding; 1 µM): 100%
CC(=O)C1=C(C)N(c2cccc(C(F)(F)F)c2)C(=O)N[C@@H]1c1ccc(C#N)nc1  remaining binding (cell-free assay, competition with immobilised ligand; 1 µM): 97.1%
COc1ccnn2ncc(-c3ccnc(N(C)C)n3)c12  remaining binding (binding; 1 µM): 92%
C[C@@H]1CN(c2cc(-c3nn(C)c4ccc(OC5(C)CC5)cc34)ncn2)C[C@H](C)O1  remaining binding (cell-free assay, competition with immobilised ligand; 1 µM): 100%
O=C(Nc1c[nH]nc1C(=O)NC1CCNCC1)c1cc(F)cc(F)c1  remaining binding (binding, competition with immobilised ligand; 1 µM): 100%
C[C@H](c1cccc(C#N)c1)n1cc(Cl)cc(C(N)=O)c1=N  remaining binding (cell-free assay, competition with immobilised ligand; 1 µM): 97%
Cc1cnc(Nc2ccc(C(=O)N3CCC(N4CCCC4)CC3)cc2)nc1-c1cc2ccccc2s1  remaining binding (binding, competition with immobilised ligand; 1 µM): 100%
CO[C@@H](C)c1c(Nc2ccc([C@H](N(C)C(=O)C3CCS(=O)(=O)CC3)C(F)(F)F)cc2)cnc2cc(Cl)nn12  remaining binding (cell-free assay, competition with immobilised ligand; 1 µM): 100%
O=C(NCCCN1CCOCC1)c1ccc(Nc2nccc(-c3cc4ccccc4s3)n2)cc1  remaining binding (binding, competition with immobilised ligand; 1 µM): 100%
O=C(Nc1cccnn1)N1CC(C/C=C/c2cncc(Oc3ccc(C(F)(F)F)cn3)n2)C1  remaining binding (cell-free assay, competition with immobilised ligand; 1 µM): 99%
CN(C)c1ncc(F)c(-c2cnn3ncccc23)n1  remaining binding (binding; 1 µM): 91%
C[C@@H]1CN(c2ccc3ncc(-c4ccc5[nH]nc(C6CC6)c5c4)n3n2)C[C@H](C)O1  remaining binding (binding, competition with immobilised ligand; 50 nM): 100%
O=C(O)[C@@H]1[C@@H](Cn2nnc3ccccc3c2=O)CC[C@H]1C(=O)c1ccc(OCCC2CCOCC2)cc1  remaining binding (cell-free assay, competition with immobilised ligand; 1 µM): 100%
N[C@H]1CCN(c2nccc(-c3cnn4ncccc34)n2)C1  remaining binding (binding; 1 µM): 91%
CNC(=O)[C@@H]1CC[C@@H](n2c(-c3ccc4cnccc4c3)nc3ccc(C(=O)NCc4cccc(C(N)=O)c4)cc32)C1  remaining binding (binding, competition with immobilised ligand; 1 µM): 100%
Cn1cc(Cl)c2c(Oc3c(F)cc(Nc4cc(Cl)nc(N)n4)cc3F)ccnc21  remaining binding (cell-free assay, competition with immobilised ligand; 0.1 µM): 98%
O=C(NCCCN1CCOCC1)c1ccc(Nc2ncc(Cl)c(-c3ccc(Cl)s3)n2)cc1  remaining binding (binding, competition with immobilised ligand; 1 µM): 100%
Cc1cnn2ncc(-c3ccnc(N(C)C)n3)c2c1  remaining binding (binding; 1 µM): 100%
Nc1ncc2c(n1)-c1c([nH]c3ccc(C#CC4CC4)cc13)CCCC2  remaining binding (binding, competition with immobilised ligand; 1 µM): 100%
Cc1c(NC(=O)c2cc(C(N)=O)nc3cc(F)ccc23)c(C(F)(F)F)nn1Cc1ccc(C(C)(C)C)cc1  remaining binding (cell-free assay, competition with immobilised ligand; 1 µM): 100%
C[C@H]1CCN(c2nccc(-c3cnn4ncccc34)n2)C1  remaining binding (binding; 1 µM): 83%
c1cncc(-c2cccc(Nc3nccc(NC4CCCCC4)n3)c2)c1  remaining binding (binding, competition with immobilised ligand; 10 µM): 100%
CN(C)c1nccc(-c2cnc3ncccn23)n1  remaining binding (binding; 1 µM): 100%
CC(C)(C)c1ccc(-c2nc(CBr)nn2-c2cccc(O)c2)cc1  remaining binding (cell-free assay, competition with immobilised ligand; 10 µM): 91%
